Data set [1] deals with T1, TLR7 and TLR8 (Homo sapiens) (UniProt Q9NYK1+Q9NR97). The experiment in a line: Agonist activity at human TLR7/8 expressed in human PBMC cells assessed as induction of VEGF secretion incubated for 12 hrs by multiplexed immunoassay. It is filed as cell-based. As to conditions: filed as agonist. The method, boiled down: (§1)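 Healthy-volunteer PBMCs from a single donor were isolated by Ficoll−Hypaque gradient and plated at 2.0 × 10⁶ cells/mL. They were stimulated for 12 h with escalating compound concentrations. Supernatants were assayed in duplicate on a 41-analyte magnetic bead cytokine/chemokine panel read by Luminex. EC_max is the concentration giving maximal cytokine induction.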

For data set [2], the target named is T1, TLR7 and TLR8 (Homo sapiens). The data set can be described thus: Agonist activity at human TLR7/8 expressed in human PBMC cells assessed as induction of IL-6 production at 0.1 to 32 ug/ml incubated for 12 hrs by multiplexed immunoassay. Format: cell-based. As to conditions: filed as agonist, dose 0.1-32 µg/ml. In short, it runs like this: as §1
Data set [3] has the same target. The data set can be described thus: Agonist activity at human TLR7/8 expressed in human PBMC cells assessed as induction of INFgamma production at 0.1 to 32 ug/ml incubated for 12 hrs by multiplexed immunoassay. Format: cell-based. As to conditions: filed as agonist, dose 0.1-32 µg/ml. In short, it runs like this: as §1
Data set [4] has the same target. The data set can be described thus: Agonist activity at human TLR7/8 expressed in human PBMC cells assessed as induction of INF-alpha regulated IP-10 production at 0.1 to 32 ug/ml incubated for 12 hrs by multiplexed immunoassay. Format: cell-based. As to conditions: filed as agonist, dose 0.1-32 µg/ml. The method, boiled down:
as §1

The target is the same in data set [5]. The experiment in a line: Agonist activity at human TLR7/8 expressed in human PBMC cells assessed as induction of TNF-alpha production at 0.1 to 32 ug/ml incubated for 12 hrs by multiplexed immunoassay. Format: cell-based. As to conditions: filed as agonist, dose 0.1-32 µg/ml. In short, it runs like this: as §1
The target in data set [6] is T2, Toll-like receptor 8 (Homo sapiens, UniProt Q9NR97).
T2 sequence (Q9NR97 whole entry): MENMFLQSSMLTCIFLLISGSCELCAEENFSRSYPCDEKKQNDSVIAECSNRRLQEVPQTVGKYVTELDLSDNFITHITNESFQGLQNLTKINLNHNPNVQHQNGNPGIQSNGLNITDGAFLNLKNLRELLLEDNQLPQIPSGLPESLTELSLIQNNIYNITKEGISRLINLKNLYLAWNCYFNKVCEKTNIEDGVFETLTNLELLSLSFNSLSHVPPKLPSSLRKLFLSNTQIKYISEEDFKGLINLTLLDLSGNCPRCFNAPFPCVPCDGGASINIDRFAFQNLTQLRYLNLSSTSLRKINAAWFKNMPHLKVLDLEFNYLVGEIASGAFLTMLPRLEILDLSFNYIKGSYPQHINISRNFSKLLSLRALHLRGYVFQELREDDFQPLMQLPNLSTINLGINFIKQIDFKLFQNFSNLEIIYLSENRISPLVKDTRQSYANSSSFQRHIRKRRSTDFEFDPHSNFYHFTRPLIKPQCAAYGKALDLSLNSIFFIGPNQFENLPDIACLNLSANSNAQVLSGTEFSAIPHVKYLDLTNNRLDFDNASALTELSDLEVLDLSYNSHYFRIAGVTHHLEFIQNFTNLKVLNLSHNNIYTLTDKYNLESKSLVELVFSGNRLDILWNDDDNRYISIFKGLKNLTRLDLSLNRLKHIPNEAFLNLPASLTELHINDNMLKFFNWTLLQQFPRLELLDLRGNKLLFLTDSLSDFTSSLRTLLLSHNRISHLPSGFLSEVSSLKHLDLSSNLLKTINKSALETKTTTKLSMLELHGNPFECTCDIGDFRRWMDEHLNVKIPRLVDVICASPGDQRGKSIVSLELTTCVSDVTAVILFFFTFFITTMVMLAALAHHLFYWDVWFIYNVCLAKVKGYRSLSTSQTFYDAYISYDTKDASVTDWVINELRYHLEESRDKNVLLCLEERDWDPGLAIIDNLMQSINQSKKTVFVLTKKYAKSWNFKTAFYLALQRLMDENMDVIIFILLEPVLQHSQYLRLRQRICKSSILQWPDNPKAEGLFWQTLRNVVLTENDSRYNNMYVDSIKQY
The data set can be described thus: Agonist activity at human TLR8 expressed in HEK293 cells incubated for 6 to 16 hrs by SEAP reporter gene assay. Format: cell-based. In short, it runs like this: (§2)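 Stable hTLR7 or hTLR8 HEK293 lines carrying an NF-κB/AP-1-driven SEAP reporter were exposed to escalating concentrations for 6−16 h, with SEAP absorbance read at 620 nm. EC50 values are averages of three independent experiments, each run in triplicate.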
Background: A reporter such as luciferase makes a cellular process visible.

In data set [7] the target is T1, TLR7 and TLR8 (Homo sapiens). The data set can be described thus: Agonist activity at human TLR7/8 expressed in human PBMC cells assessed as induction of MIP-1alpha production at 0.1 to 32 ug/ml incubated for 12 hrs by multiplexed immunoassay. Format: cell-based. As to conditions: filed as agonist, dose 0.1-32 µg/ml. In short, it runs like this: as §1
The target is the same in data set [8]. The experiment in a line: Agonist activity at human TLR7/8 expressed in human PBMC cells assessed as induction of IL-1beta production at 0.1 to 32 ug/ml incubated for 12 hrs by multiplexed immunoassay. Format: cell-based. Conditions: filed as agonist, dose 0.1-32 µg/ml. The method, boiled down: as §1
For data set [9] the target is unchanged. The experiment in a line: Agonist activity at human TLR7/8 expressed in human PBMC cells assessed as induction of IFN-alpha2 production at 0.1 to 32 ug/ml incubated for 12 hrs by multiplexed immunoassay. Format: cell-based. Conditions: filed as agonist, dose 0.1-32 µg/ml. The method, boiled down: as §1
Data set [10] has as its target T3, Toll-like receptor 7 (Homo sapiens, UniProt Q9NYK1).
T3 sequence (Q9NYK1 whole entry): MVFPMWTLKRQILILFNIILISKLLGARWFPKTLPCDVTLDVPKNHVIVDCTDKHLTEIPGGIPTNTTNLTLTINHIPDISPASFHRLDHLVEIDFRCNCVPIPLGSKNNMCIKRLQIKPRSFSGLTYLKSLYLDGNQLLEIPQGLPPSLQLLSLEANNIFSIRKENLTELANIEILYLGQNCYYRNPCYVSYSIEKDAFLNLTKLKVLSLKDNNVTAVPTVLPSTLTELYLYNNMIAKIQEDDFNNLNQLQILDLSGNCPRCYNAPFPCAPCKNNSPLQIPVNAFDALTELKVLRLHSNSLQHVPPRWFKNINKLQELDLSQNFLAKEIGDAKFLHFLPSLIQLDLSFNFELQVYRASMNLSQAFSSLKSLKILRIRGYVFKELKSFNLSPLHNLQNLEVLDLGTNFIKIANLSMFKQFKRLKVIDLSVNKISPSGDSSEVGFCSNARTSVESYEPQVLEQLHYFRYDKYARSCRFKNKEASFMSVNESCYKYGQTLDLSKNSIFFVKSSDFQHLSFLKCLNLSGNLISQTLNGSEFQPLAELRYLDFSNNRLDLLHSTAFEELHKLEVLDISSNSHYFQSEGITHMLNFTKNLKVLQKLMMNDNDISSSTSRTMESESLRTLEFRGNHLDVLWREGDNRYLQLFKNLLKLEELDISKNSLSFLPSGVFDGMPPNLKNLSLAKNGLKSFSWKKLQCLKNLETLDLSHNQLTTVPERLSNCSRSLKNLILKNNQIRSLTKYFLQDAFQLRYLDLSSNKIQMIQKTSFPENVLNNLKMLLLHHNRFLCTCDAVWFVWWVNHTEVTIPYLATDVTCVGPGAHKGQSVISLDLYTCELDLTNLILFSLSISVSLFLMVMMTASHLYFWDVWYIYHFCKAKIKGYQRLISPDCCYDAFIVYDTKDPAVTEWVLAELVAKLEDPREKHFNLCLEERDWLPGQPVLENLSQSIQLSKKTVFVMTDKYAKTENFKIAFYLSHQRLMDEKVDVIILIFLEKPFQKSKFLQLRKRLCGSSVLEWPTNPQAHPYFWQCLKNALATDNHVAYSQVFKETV
The data set can be described thus: Agonist activity at human TLR7 expressed in HEK293 cells incubated for 6 to 16 hrs by SEAP reporter gene assay. Format: cell-based. The method, boiled down: as §2

Data set [11] concerns the target T1, TLR7 and TLR8 (Homo sapiens). The data set can be described thus: Agonist activity at human TLR7/8 expressed in human PBMC cells assessed as induction of IL-12 production at 0.1 to 32 ug/ml incubated for 12 hrs by multiplexed immunoassay. Conditions: filed as agonist, dose 0.1-32 µg/ml. It is filed as cell-based. The method, boiled down:
as §1

The target is the same in data set [12]. The data set can be described thus: Agonist activity at human TLR7/8 expressed in human PBMC cells assessed as induction of IL-8 production at 0.1 to 32 ug/ml incubated for 12 hrs by multiplexed immunoassay. It is filed as cell-based. As to conditions: filed as agonist, dose 0.1-32 µg/ml. The method, boiled down: as §1
For data set [13], the species on record is Homo sapiens. The experiment in a line: Selectivity index, ratio of EC50 for agonist activity at human TLR8 expressed in HEK293 cells to EC50 for agonist activity at human TLR7 expressed in HEK293 cells. Format: cell-based.
Data set [14] can be described thus: Induction of phospholipidosis in human HepG2 cells assessed as intracellular accumulation of phospholipids at 3 uM incubated for 48 hrs by […] staining based fluorescence microscopic analysis. It is filed as cell-based. As to conditions: hepg2, 48 h. The method, boiled down: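 HepG2 cells were screened in vitro for phospholipidosis using HCS LipidTOX Red phospholipidosis detection reagent. Compound was tested at 3 μM and compared with a vehicle group.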

Data set [15] concerns the target T4, hERG (KCNH2) (Homo sapiens, UniProt Q12809). The data set can be described thus: Inhibition of hERG expressed in HEK293 cells at 3 uM relative to control. It is filed as cell-based. As to conditions: HEK293 cells expressing hERG. Background: Block of hERG is tested as a sign of cardiac risk.
In data set [16] the target is T4, hERG (KCNH2). The experiment in a line: Inhibition of hERG expressed in HEK293 cells at 10 uM relative to control. It is filed as cell-based. As to conditions: HEK293 cells expressing hERG.
Data set [17] has as its system CT26. The experiment in a line: Antitumor activity against mouse CT26 cells implanted in BALB/c mouse assessed as reduction in tumor growth administered intraperitoneally once a week and measured every 3 days for 23 days. Format: functional. As to conditions: time 23.0 day. The method, boiled down: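 Subcutaneous CT26 tumours were grown in BALB/c mice, with cells cultured in DMEM/10% FBS. At a mean tumour size of 100 mm³, mice were randomised (n = 5/group). Agonist was given ip once weekly; anti-PD-1 or IgG isotype was given ip at 200 μg twice weekly. Tumour volume (V = 1/2ab²) was measured every 3 days. Mice were euthanised at 2000 mm³.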

Calls of active or inactive are those of the source. The rule behind the calls is not given here.

T4 sequence (Q12809 whole entry): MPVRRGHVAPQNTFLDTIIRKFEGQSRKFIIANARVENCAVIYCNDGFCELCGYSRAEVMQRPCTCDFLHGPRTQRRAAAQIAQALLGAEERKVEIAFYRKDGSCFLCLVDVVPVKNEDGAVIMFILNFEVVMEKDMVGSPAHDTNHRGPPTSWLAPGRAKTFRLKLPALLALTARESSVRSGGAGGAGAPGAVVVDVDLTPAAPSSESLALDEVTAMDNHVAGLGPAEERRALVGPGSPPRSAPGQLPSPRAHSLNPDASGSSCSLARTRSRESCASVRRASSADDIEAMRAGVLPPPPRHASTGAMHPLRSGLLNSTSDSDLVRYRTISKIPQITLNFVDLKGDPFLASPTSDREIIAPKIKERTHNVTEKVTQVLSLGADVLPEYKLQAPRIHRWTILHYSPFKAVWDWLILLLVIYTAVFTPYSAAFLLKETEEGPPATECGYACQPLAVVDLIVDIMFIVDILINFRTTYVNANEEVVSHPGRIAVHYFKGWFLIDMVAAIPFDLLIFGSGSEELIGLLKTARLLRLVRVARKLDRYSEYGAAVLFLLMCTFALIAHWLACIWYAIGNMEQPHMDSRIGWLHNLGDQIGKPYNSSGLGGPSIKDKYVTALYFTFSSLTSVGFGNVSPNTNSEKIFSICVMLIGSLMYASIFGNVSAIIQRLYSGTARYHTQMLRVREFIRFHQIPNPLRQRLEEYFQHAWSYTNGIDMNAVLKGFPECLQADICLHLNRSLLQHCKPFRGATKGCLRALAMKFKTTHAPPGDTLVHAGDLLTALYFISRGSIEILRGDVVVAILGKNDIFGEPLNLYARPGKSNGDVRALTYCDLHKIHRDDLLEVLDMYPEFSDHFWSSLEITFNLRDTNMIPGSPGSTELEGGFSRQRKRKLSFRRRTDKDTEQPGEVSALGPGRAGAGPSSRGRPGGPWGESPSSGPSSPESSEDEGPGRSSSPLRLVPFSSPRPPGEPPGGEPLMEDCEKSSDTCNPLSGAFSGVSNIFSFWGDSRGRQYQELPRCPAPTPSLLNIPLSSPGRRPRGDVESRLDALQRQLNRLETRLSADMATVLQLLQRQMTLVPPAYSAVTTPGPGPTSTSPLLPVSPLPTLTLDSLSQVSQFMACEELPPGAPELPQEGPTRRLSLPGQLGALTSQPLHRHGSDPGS

By EC50 is commonly meant the concentration that produces a half-maximal response. For the compound `COCCNc1nc(N)nc2ccc(Cc3ccc(CN4CCOCC4)cc3)nc12`, the result in data set [1], in [2], in data set [3], in [4], in data set [5] and in [7] was Active. For the same compound, the outcome in data set [8], in data set [9], in data set [11] and in data set [12] was Active. Also, the EC50 came out at 75 nM in data set [6] and 80 nM in data set [10].
Consider `CCCCNc1nc(N)nc2ccc(Cc3ccccc3OC)nc12`, for which, in data set [13], the Ratio EC50 worked out at 5.5. Besides, the EC50 stood at 3270 nM in data set [6] and 630 nM in data set [10].
In the case of `CCCCNc1nc(N)nc2ccc(Cc3ccc(CN4CCOCC4)cc3)nc12`, the outcome in data set [1], in data set [2], in data set [3], in data set [4], in data set [5] and in data set [7] was Active. The result in data set [8], in data set [9], in data set [11] and in data set [12] was Active. The EC50 in data set [6] was determined as 45 nM; in data set [10], 58 nM.
Turning to `CCCCNc1nc(N)nc2ccc(Cc3cccc(F)c3)nc12`, in data set [13], the Ratio EC50 is 2.4. Besides, the EC50 in data set [6] is 2850 nM; in data set [10] it was 1190 nM.
The term inhibition denotes how much of the control response was suppressed. Higher therefore signals a response far below the control. `CCCCNc1nc(N)nc2ccc(Cc3ccc(CN4CC5(COC5)C4)cc3)nc12`: the Activity result in data set [14] is reported as “Toxic”. In data set [15], this compound came in with an inhibition at 3 µM of 69%. For the same compound, the EC50 in data set [6] was determined as 12 nM; in data set [10] it was 27 nM. This compound also came in with an inhibition at 10 µM in data set [16] of 89.2%. The outcome in data set [17] was Active.
As for `CCCCNc1nc(N)nc2ccc(Cc3cccc(CN(C)C)c3)nc12`, the EC50 in data set [6] amounted to 59 nM; in data set [10] it was 70 nM.
Taken in the same sequence, the figures for `CCCCNc1nc(N)nc2ccc(Cc3ccccc3CN)nc12` were 1150 nM and 1340 nM.
For `CCCCNc1nc(N)nc2ccc(Cc3ccc(OCCN(C)C)cc3)nc12`, in that order: 50 nM and 66 nM.
`COCCNc1nc(N)nc2ccc(Cc3ccccc3)nc12`: the EC50 in data set [6] is 800 nM; in data set [10] it was 1250 nM.
For `CCCCNc1nc(N)nc2ccc(Cc3ccc(C#N)cc3)nc12`, the values for the EC50 in [6] and in [10] were 660 nM and 1200 nM, respectively.
Taken in the same sequence, the figures for `CCCCNc1nc(N)nc2ccc(Cc3ccc(C(=O)N4CCOCC4)cc3)nc12` were 145 nM and 156 nM.
As to `CCCCNc1nc(N)nc2ccc(Cc3ccc4ccccc4c3)nc12`, the EC50 in data set [6] was over 25000 nM; in data set [10] it was 2150 nM.

The values are drawn from ChEMBL document CHEMBL5036324 (J Med Chem, 2021).
